According to ChEMBL document CHEMBL1129454, “HIV protease inhibitory bis-benzamide cyclic ureas: a quantitative structure-activity relationship analysis” (J Med Chem, 1996):

What was measured:
[1] = target: T1, Human immunodeficiency virus type 1 protease (Human immunodeficiency virus 1, UniProt Q72874); test: Binding affinity for HIV-1 protease
Procedure, shortened: (§1)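 Cleavage products were separated by anion-exchange HPLC and the product quantified by fluorescence. Each compound was assayed at least twice and the mean reported; assay SD <±40%.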

[2] = target: T1, Human immunodeficiency virus type 1 protease; test: Inhibitory activity against HIV-1 protease; procedure, shortened: as §1
[3] = system: Human immunodeficiency virus 1; test: The concentration required to inhibit HIV-1 RNA synthesis by 90%. Viral RNA quantified by a sandwich hybridization assay; format: functional
Procedure, shortened: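 Susceptible T-cell lines grown in individual microtiter wells were infected with HIV. Cell-associated viral RNA was measured by RNA hybridization 3 days after infection. […] Assay SD was <±37%. Cytotoxicity was scored separately by tetrazolium dye metabolism, because RNA assay results are valid only at non-cytotoxic doses.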

Structure (SMILES) | Ki [1] [nM] | Ki [2] [nM] | IC90 ([3]; Human immunodeficiency virus 1) [nM] | IC90 [3] [nM]
Cc1ccnc(NC(=O)c2cccc(CN3C(=O)N(Cc4cccc(C(=O)Nc5cc(C)ccn5)c4)[C@H](Cc4ccccc4)[C@H](O)[C@@H](O)[C@H]3Cc3ccccc3)c2)c1 | 0.03 | 0.027 | 7.7 | –
NNC(=O)c1cccc(CN2C(=O)N(Cc3cccc(C(=O)NN)c3)[C@H](Cc3ccccc3)[C@H](O)[C@@H](O)[C@H]2Cc2ccccc2)c1 | 0.018 | 0.018 | 884 | –
CNC(=O)c1cccc(CN2C(=O)N(Cc3cccc(C(=O)NC)c3)[C@H](Cc3ccccc3)[C@H](O)[C@@H](O)[C@H]2Cc2ccccc2)c1 (stereo in doubt; 31) | – | 1.9 | – | –
Cc1ccc(NC(=O)c2cccc(CN3C(=O)N(Cc4cccc(C(=O)Nc5ccc(C)cn5)c4)[C@H](Cc4ccccc4)[C@H](O)[C@@H](O)[C@H]3Cc3ccccc3)c2)nc1 | 0.01 | 0.011 | 3.1 | –
O=C(NCC(F)(F)F)c1cccc(CN2C(=O)N(Cc3cccc(C(=O)NCC(F)(F)F)c3)[C@H](Cc3ccccc3)[C@H](O)[C@@H](O)[C@H]2Cc2ccccc2)c1 | 0.21 | 0.21 | 92.5 | –
O=C(Nc1ncc(Cl)cc1Cl)c1cccc(CN2C(=O)N(Cc3cccc(C(=O)Nc4ncc(Cl)cc4Cl)c3)[C@H](Cc3ccccc3)[C@H](O)[C@@H](O)[C@H]2Cc2ccccc2)c1 | 0.24 | 0.245 | 43 | –
CC(C)c1nc(CN(C)C(=O)N[C@H](C(=O)N[C@@H](Cc2ccccc2)C[C@H](O)[C@H](Cc2ccccc2)NC(=O)OCc2cncs2)C(C)C)cs1 [RITONAVIR] | – | – | 76 | –
CC(C)(C)NC(=O)[C@@H]1C[C@@H]2CCCC[C@@H]2CN1C[C@@H](O)[C@H](Cc1ccccc1)NC(=O)[C@H](CC(N)=O)NC(=O)c1ccc2ccccc2n1 | – | – | 10.4 | –
O=C(NO)c1cccc(CN2C(=O)N(Cc3cccc(C(=O)NO)c3)[C@H](Cc3ccccc3)[C@H](O)[C@@H](O)[C@H]2Cc2ccccc2)c1 | 0.02 | 0.02 | 448 | –
O=C(Nc1ncccn1)c1cccc(CN2C(=O)N(Cc3cccc(C(=O)Nc4ncccn4)c3)[C@H](Cc3ccccc3)[C@H](O)[C@@H](O)[C@H]2Cc2ccccc2)c1 | 0.15 | 0.152 | 220 | –
CCCCNC(=O)c1cccc(CN2C(=O)N(Cc3cccc(C(=O)NCCCC)c3)[C@H](Cc3ccccc3)[C@H](O)[C@@H](O)[C@H]2Cc2ccccc2)c1 | 0.424 | 0.424 | 255 | –
CNC(=O)c1cccc(CN2C(=O)N(Cc3cccc(C(=O)NC)c3)[C@H](Cc3ccccc3)[C@H](O)[C@@H](O)[C@H]2Cc2ccccc2)c1 (stereo in doubt; 6) | 0.06 | 0.066 | – | 80.5
N#CCNC(=O)c1cccc(CN2C(=O)N(Cc3cccc(C(=O)NCC#N)c3)[C@H](Cc3ccccc3)[C@H](O)[C@@H](O)[C@H]2Cc2ccccc2)c1 | 0.063 | 0.063 | 596 | –
Cc1ccnc(NC(=O)c2cccc(CN3C(=O)N(Cc4cccc(C(=O)Nc5nccc(C)n5)c4)[C@H](Cc4ccccc4)[C@H](O)[C@@H](O)[C@H]3Cc3ccccc3)c2)n1 | 0.12 | 0.115 | 124 | –
CC(C)(C)NC(=O)c1cccc(CN2C(=O)N(Cc3cccc(C(=O)NC(C)(C)C)c3)[C@H](Cc3ccccc3)[C@H](O)[C@@H](O)[C@H]2Cc2ccccc2)c1 | 2.6 | 2.4 | 717 | –
O=C(Nc1ccc(Cl)cn1)c1cccc(CN2C(=O)N(Cc3cccc(C(=O)Nc4ccc(Cl)cn4)c3)[C@H](Cc3ccccc3)[C@H](O)[C@@H](O)[C@H]2Cc2ccccc2)c1 | 0.01 | 0.012 | 14.7 | –
CC(C)(C)NC(=O)[C@@H]1CN(Cc2cccnc2)CCN1C[C@@H](O)C[C@@H](Cc1ccccc1)C(=O)NC1c2ccccc2C[C@H]1O (single isomer, unassigned) | – | – | 50 | –
CCNC(=O)c1cccc(CN2C(=O)N(Cc3cccc(C(=O)NCC)c3)[C@H](Cc3ccccc3)[C@H](O)[C@@H](O)[C@H]2Cc2ccccc2)c1 | 0.21 | 0.21 | 139 | –
Cc1cccc(NC(=O)c2cccc(CN3C(=O)N(Cc4cccc(C(=O)Nc5cccc(C)n5)c4)[C@H](Cc4ccccc4)[C@H](O)[C@@H](O)[C@H]3Cc3ccccc3)c2)n1 | 0.02 | 0.02 | 3.2 | –
O=C1N(Cc2ccc(CO)cc2)[C@H](Cc2ccccc2)[C@H](O)[C@@H](O)[C@@H](Cc2ccccc2)N1Cc1ccc(CO)cc1 [DMP-323] | – | – | 115 | –

Structure (SMILES) | Ki [1] [nM] | Ki [2] [nM] | IC90 ([3]; Human immunodeficiency virus 1) [nM] | IC90 [3] [nM]
Cc1cc(C)nc(NC(=O)c2cccc(CN3C(=O)N(Cc4cccc(C(=O)Nc5cc(C)cc(C)n5)c4)[C@H](Cc4ccccc4)[C@H](O)[C@@H](O)[C@H]3Cc3ccccc3)c2)c1 | 0.02 | 0.016 | 6.6 | –
CC(C)NC(=O)c1cccc(CN2C(=O)N(Cc3cccc(C(=O)NC(C)C)c3)[C@H](Cc3ccccc3)[C@H](O)[C@@H](O)[C@H]2Cc2ccccc2)c1 | 0.58 | 0.579 | 266 | –
O=C(Nc1nnc(C(F)(F)F)s1)c1cccc(CN2C(=O)N(Cc3cccc(C(=O)Nc4nnc(C(F)(F)F)s4)c3)[C@H](Cc3ccccc3)[C@H](O)[C@@H](O)[C@H]2Cc2ccccc2)c1 | – | 0.18 | 74.8 | –
O=C(Nc1cccnc1)c1cccc(CN2C(=O)N(Cc3cccc(C(=O)Nc4cccnc4)c3)[C@H](Cc3ccccc3)[C@H](O)[C@@H](O)[C@H]2Cc2ccccc2)c1 | 0.29 | 0.29 | 123 | –
O=C(Nc1ccc(Br)cn1)c1cccc(CN2C(=O)N(Cc3cccc(C(=O)Nc4ccc(Br)cn4)c3)[C@H](Cc3ccccc3)[C@H](O)[C@@H](O)[C@H]2Cc2ccccc2)c1 | 0.04 | 0.035 | 28.2 | –
O=C(Nc1nccs1)c1cccc(CN2C(=O)N(Cc3cccc(C(=O)Nc4nccs4)c3)[C@H](Cc3ccccc3)[C@H](O)[C@@H](O)[C@H]2Cc2ccccc2)c1 | – | – | 1.7 | –
O=C(Nc1ncc[nH]1)c1cccc(CN2C(=O)N(Cc3cccc(C(=O)Nc4ncc[nH]4)c3)[C@H](Cc3ccccc3)[C@H](O)[C@@H](O)[C@H]2Cc2ccccc2)c1 | – | 0.014 | 45.5 | –
O=C(Nc1ccccn1)c1cccc(CN2C(=O)N(Cc3cccc(C(=O)Nc4ccccn4)c3)[C@H](Cc3ccccc3)[C@H](O)[C@@H](O)[C@H]2Cc2ccccc2)c1 | 0.01 | 0.043 | 2.8 | –
O=C(Nc1ccccc1)c1cccc(CN2C(=O)N(Cc3cccc(C(=O)Nc4ccccc4)c3)[C@H](Cc3ccccc3)[C@H](O)[C@@H](O)[C@H]2Cc2ccccc2)c1 | 0.37 | 0.43 | 510 | –
O=C(Nc1ccncc1)c1cccc(CN2C(=O)N(Cc3cccc(C(=O)Nc4ccncc4)c3)[C@H](Cc3ccccc3)[C@H](O)[C@@H](O)[C@H]2Cc2ccccc2)c1 | 0.41 | 0.41 | 93.7 | –
Cc1coc(NC(=O)c2cccc(CN3C(=O)N(Cc4cccc(C(=O)Nc5nc(C)co5)c4)[C@H](Cc4ccccc4)[C@H](O)[C@@H](O)[C@H]3Cc3ccccc3)c2)n1 | – | 0.064 | 59.6 | –
CCCNC(=O)c1cccc(CN2C(=O)N(Cc3cccc(C(=O)NCCC)c3)[C@H](Cc3ccccc3)[C@H](O)[C@@H](O)[C@H]2Cc2ccccc2)c1 | 0.28 | 0.359 | 259 | –
Cc1cnc(NC(=O)c2cccc(CN3C(=O)N(Cc4cccc(C(=O)Nc5ncc(C)s5)c4)[C@H](Cc4ccccc4)[C@H](O)[C@@H](O)[C@H]3Cc3ccccc3)c2)s1 | – | 0.014 | 17.8 | –
Cc1csc(NC(=O)c2cccc(CN3C(=O)N(Cc4cccc(C(=O)Nc5nc(C)cs5)c4)[C@H](Cc4ccccc4)[C@H](O)[C@@H](O)[C@H]3Cc3ccccc3)c2)n1 | – | 0.025 | 4.1 | –
Cc1cccnc1NC(=O)c1cccc(CN2C(=O)N(Cc3cccc(C(=O)Nc4ncccc4C)c3)[C@H](Cc3ccccc3)[C@H](O)[C@@H](O)[C@H]2Cc2ccccc2)c1 | 0.26 | 0.26 | 50.3 | –
CONC(=O)c1cccc(CN2C(=O)N(Cc3cccc(C(=O)NOC)c3)[C@H](Cc3ccccc3)[C@H](O)[C@@H](O)[C@H]2Cc2ccccc2)c1 | 0.08 | 0.045 | 214 | –
O=C(Nc1nc2ccccc2[nH]1)c1cccc(CN2C(=O)N(Cc3cccc(C(=O)Nc4nc5ccccc5[nH]4)c3)[C@H](Cc3ccccc3)[C@H](O)[C@@H](O)[C@H]2Cc2ccccc2)c1 | – | – | 3.9 | –
O=C(Nc1nncs1)c1cccc(CN2C(=O)N(Cc3cccc(C(=O)Nc4nncs4)c3)[C@H](Cc3ccccc3)[C@H](O)[C@@H](O)[C@H]2Cc2ccccc2)c1 | – | 0.11 | 51.3 | –
CC(C)CN(C[C@@H](O)[C@H](Cc1ccccc1)NC(=O)O[C@H]1CCOC1)S(=O)(=O)c1ccc(N)cc1 | – | – | 46 | –
